{"source": "ChEMBL document CHEMBL2146441", "about": "“2,6-Disubstituted imidazo[2,1-b][1,3,4]thiadiazoles: search for anticancer agents” (2012)", "assay_type_in_all_cases": "functional", "key": {"NCI-H226": {"system": "NCI-H226", "test": "Cytotoxicity against human NCI-H226 cells assessed as cell growth at 10^-5 M after 48 hrs by SRB assay", "details": "NCI-H226, 48 h, read-out: Activity"}, "RXF 393": {"system": "RXF 393", "test": "Cytotoxicity against human RXF393 cells assessed as cell growth at 10^-5 M after 48 hrs by SRB assay", "details": "RXF 393, 48 h, read-out: Activity"}, "SF-295 [1]": {"system": "SF-295", "test": "Growth inhibition of human SF295 cells after 48 hrs by SRB assay", "details": "SF-295, 48 h", "outline": "(§1)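 Adherent NCI-60 lines grown in RPMI 1640 with 5% FBS, seeded at 5000–40,000 cells/well, and preincubated 24 h at 37 °C, 5% CO2. Compound, stocked in DMSO, given either once at 10^-5 M or at five 10-fold dilutions for 48 h. Cells fixed with cold TCA (final 10%), stained with 0.4% SRB, and read at 515 nm. GI50 taken as 50% reduction in net protein increase versus time-zero and control plates.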"}, "UACC-62": {"system": "UACC-62", "test": "Growth inhibition of human UACC62 cells after 48 hrs by SRB assay", "details": "UACC-62, 48 h", "outline": "as §1"}, "OVCAR-8": {"system": "OVCAR-8", "test": "Growth inhibition of human OVCAR8 cells after 48 hrs by SRB assay", "details": "OVCAR-8, 48 h", "outline": "as §1"}, "[2]": {"test": "Growth inhibition of human NCI-ADR-RES cells after 48 hrs by SRB assay", "outline": "as §1"}, "SK-OV-3": {"system": "SK-OV-3", "test": "Growth inhibition of human SKOV3 cells after 48 hrs by SRB assay", "details": "SK-OV-3, 48 h", "outline": "as §1"}, "UO-31 [3]": {"system": "UO-31", "test": "Growth inhibition of human UO31 cells after 48 hrs by SRB assay", "details": "UO-31, 48 h", "outline": "as §1"}, "CCRF-CEM": {"system": "CCRF-CEM", "test": "Cytotoxicity against human CCRF-CEM cells assessed as cell growth at 10^-4 M after 48 hrs by SRB assay", "details": "read-out: Activity", "outline": "(§2)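 NCI-60 screen: lines kept in RPMI 1640 with 5% FBS, seeded at 5000–40,000 cells/well by doubling time, preincubated 24 h at 37 °C in 5% CO2. Time-zero plates TCA-fixed at drug addition. DMSO stocks diluted in medium, 48 h exposure. Fixation in cold TCA (final 10% adherent, 16% suspension), 0.4% SRB stain, solubilised in 10 mM Tris base, A515. Percent growth computed against control and time-zero.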"}, "A549": {"system": "A549", "test": "Cytotoxicity against human A549 cells assessed as cell growth at 10^-7 M after 48 hrs by SRB assay", "details": "A549, 48 h, read-out: Activity", "outline": "as §2"}, "MDA-MB-435": {"system": "MDA-MB-435", "test": "Cytotoxicity against human MDA-MB-435 cells assessed as cell growth at 10^-7 M after 48 hrs by SRB assay", "details": "MDA-MB-435, 48 h, read-out: Activity"}, "SK-MEL-2": {"system": "SK-MEL-2", "test": "Cytotoxicity against human SK-MEL-2 cells assessed as cell growth at 10^-7 M after 48 hrs by SRB assay", "details": "SK-MEL-2, 48 h, read-out: Activity"}, "NCI-H522 [4]": {"system": "NCI-H522", "test": "Cytotoxicity against human NCI-H522 cells assessed as cell growth at 10^-4 M after 48 hrs by SRB assay", "details": "NCI-H522, 48 h, read-out: Activity"}, "HCT-116": {"system": "HCT-116", "test": "Cytotoxicity against human HCT116 cells assessed as cell growth at 10^-4 M after 48 hrs by SRB assay", "details": "HCT-116, 48 h, read-out: Activity", "outline": "(§3)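 NCI-60 five-dose screen. Cells were grown in RPMI 1640 with 5% FBS and seeded at 5000–40,000 cells/well according to doubling time. They were pre-incubated 24 h at 37 °C in 5% CO₂, and time-zero (Tz) plates were TCA-fixed at drug addition. Five 10-fold dilutions of DMSO stock were applied for 48 h. Read-out was SRB staining, 515 nm absorbance, with percent growth calculated versus Tz and untreated control.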"}, "HT-29": {"system": "HT-29", "test": "Cytotoxicity against human HT-29 cells assessed as cell growth at 10^-4 M after 48 hrs by SRB assay", "details": "HT-29, 48 h, read-out: Activity", "outline": "as §3"}, "SW-620": {"system": "SW-620", "test": "Cytotoxicity against human SW620 cells assessed as cell growth at 10^-4 M after 48 hrs by SRB assay", "details": "SW-620, 48 h, read-out: Activity"}, "M14": {"system": "M14", "test": "Cytotoxicity against human M14 cells assessed as cell growth at 10^-4 M after 48 hrs by SRB assay", "details": "M14, 48 h, read-out: Activity"}, "UACC-257": {"system": "UACC-257", "test": "Cytotoxicity against human UACC257 cells assessed as cell growth at 10^-4 M after 48 hrs by SRB assay", "details": "UACC-257, 48 h, read-out: Activity"}, "UO-31 [5]": {"system": "UO-31", "test": "Cytotoxicity against human UO31 cells assessed as cell growth at 10^-4 M after 48 hrs by SRB assay", "details": "UO-31, 48 h, read-out: Activity"}, "MDA-MB-231 [6]": {"system": "MDA-MB-231", "test": "Cytotoxicity against human MDA-MB-231 cells assessed as cell growth at 10^-4 M after 48 hrs by SRB assay", "details": "MDA-MB-231, 48 h, read-out: Activity"}, "MCF7": {"system": "MCF7", "test": "Cytotoxicity against human MCF7 cells assessed as cell growth at 10^-8 M after 48 hrs by SRB assay", "details": "MCF7, 48 h, read-out: Activity"}, "T47D": {"system": "T47D", "test": "Cytotoxicity against human T47D cells assessed as cell growth at 10^-8 M after 48 hrs by SRB assay", "details": "read-out: Activity"}, "NCI-H322M": {"system": "NCI-H322M", "test": "Cytotoxicity against human NCI-H322M cells assessed as cell growth at 10^-6 M after 48 hrs by SRB assay", "details": "read-out: Activity"}, "NCI-H460": {"system": "NCI-H460", "test": "Cytotoxicity against human NCI-H460 cells assessed as cell growth at 10^-6 M after 48 hrs by SRB assay", "details": "NCI-H460, 48 h, read-out: Activity"}, "SF-295 [7]": {"system": "SF-295", "test": "Cytotoxicity against human SF295 cells assessed as cell growth at 10^-6 M after 48 hrs by SRB assay", "details": "SF-295, 48 h, read-out: Activity"}, "PC-3": {"system": "PC-3", "test": "Cytotoxicity against human PC3 cells assessed as cell growth at 10^-6 M after 48 hrs by SRB assay", "details": "PC-3, 48 h, read-out: Activity"}, "NCI-H522 [8]": {"system": "NCI-H522", "test": "Growth inhibition of human NCI-H522 cells after 48 hrs by SRB assay", "details": "NCI-H522, 48 h", "outline": "as §1"}, "MDA-MB-231 [9]": {"system": "MDA-MB-231", "test": "Cytotoxicity against human MDA-MB-231 cells assessed as cell growth at 10^-6 M after 48 hrs by SRB assay", "details": "MDA-MB-231, 48 h, read-out: Activity"}, "EKVX": {"system": "EKVX", "test": "Cytotoxicity against human EKVX cells assessed as cell growth at 10^-5 M after 48 hrs by SRB assay", "details": "read-out: Activity", "outline": "as §2"}, "HOP-92": {"system": "HOP-92", "test": "Cytotoxicity against human HOP92 cells assessed as cell growth at 10^-5 M after 48 hrs by SRB assay", "details": "HOP-92, 48 h, read-out: Activity", "outline": "as §3"}, "[10]": {"details": "read-out: LC50 (the source's name)"}}}
{"smiles": "COc1ccc(-c2nn3cc(-c4cccc(N)c4)nc3s2)cc1", "values": [{"measurement": "growth at 10 µM", "setting": "NCI-H226", "result": 16, "unit": "%"}, {"measurement": "growth at 10 µM", "setting": "RXF 393", "result": -31, "unit": "%"}, {"measurement": "GI50", "setting": "SF-295 [1]", "result": 2.88, "unit": "µM"}, {"measurement": "TGI", "setting": "SF-295 [1]", "result": 29.3, "unit": "µM"}, {"measurement": "CC50", "setting": "SF-295 [1]; [10]", "result": "> 100", "unit": "µM"}, {"measurement": "GI50", "setting": "UACC-62", "result": 2.92, "unit": "µM"}, {"measurement": "TGI", "setting": "UACC-62", "result": 24.4, "unit": "µM"}, {"measurement": "CC50", "setting": "UACC-62; [10]", "result": "> 100", "unit": "µM"}, {"measurement": "GI50", "setting": "OVCAR-8", "result": 4.97, "unit": "µM"}, {"measurement": "TGI", "setting": "OVCAR-8", "result": 23, "unit": "µM"}, {"measurement": "CC50", "setting": "OVCAR-8; [10]", "result": 89.9, "unit": "µM"}, {"measurement": "GI50", "setting": "[2]", "result": 4.46, "unit": "µM"}, {"measurement": "LC50", "setting": "[2]", "result": "> 100", "unit": "µM"}, {"measurement": "TGI", "setting": "[2]", "result": 55.1, "unit": "µM"}, {"measurement": "GI50", "setting": "SK-OV-3", "result": 2.72, "unit": "µM"}, {"measurement": "TGI", "setting": "SK-OV-3", "result": 10.8, "unit": "µM"}, {"measurement": "CC50", "setting": "SK-OV-3; [10]", "result": 54.9, "unit": "µM"}, {"measurement": "GI50", "setting": "UO-31 [3]", "result": 1.46, "unit": "µM"}, {"measurement": "LC50", "setting": "UO-31 [3]", "result": 63.3, "unit": "µM"}, {"measurement": "TGI", "setting": "UO-31 [3]", "result": 10.2, "unit": "µM"}, {"measurement": "growth at 100 µM", "setting": "CCRF-CEM", "result": 6, "unit": "%"}, {"measurement": "growth at 0.1 µM", "setting": "A549", "result": 106, "unit": "%"}, {"measurement": "growth at 0.1 µM", "setting": "MDA-MB-435", "result": 88, "unit": "%"}, {"measurement": "growth at 0.1 µM", "setting": "SK-MEL-2", "result": 93, "unit": "%"}, {"measurement": "growth at 100 µM", "setting": "NCI-H522 [4]", "result": -76, "unit": "%"}, {"measurement": "growth at 100 µM", "setting": "HCT-116", "result": -91, "unit": "%"}, {"measurement": "growth at 100 µM", "setting": "HT-29", "result": -48, "unit": "%"}, {"measurement": "growth at 100 µM", "setting": "SW-620", "result": -5, "unit": "%"}, {"measurement": "growth at 100 µM", "setting": "M14", "result": -54, "unit": "%"}, {"measurement": "growth at 100 µM", "setting": "UACC-257", "result": 7, "unit": "%"}, {"measurement": "growth at 100 µM", "setting": "UO-31 [5]", "result": -63, "unit": "%"}, {"measurement": "growth at 100 µM", "setting": "MDA-MB-231 [6]", "result": -35, "unit": "%"}, {"measurement": "growth at 0.01 µM", "setting": "MCF7", "result": 86, "unit": "%"}, {"measurement": "growth at 0.01 µM", "setting": "T47D", "result": 97, "unit": "%"}, {"measurement": "growth at 1 µM", "setting": "NCI-H322M", "result": 86, "unit": "%"}, {"measurement": "growth at 1 µM", "setting": "NCI-H460", "result": 76, "unit": "%"}, {"measurement": "growth at 1 µM", "setting": "SF-295 [7]", "result": 72, "unit": "%"}, {"measurement": "growth at 1 µM", "setting": "PC-3", "result": 53, "unit": "%"}, {"measurement": "GI50", "setting": "NCI-H522 [8]", "result": 1.63, "unit": "µM"}, {"measurement": "TGI", "setting": "NCI-H522 [8]", "result": 14, "unit": "µM"}, {"measurement": "CC50", "setting": "NCI-H522 [8]; [10]", "result": 51.1, "unit": "µM"}, {"measurement": "growth at 1 µM", "setting": "MDA-MB-231 [9]", "result": 61, "unit": "%"}, {"measurement": "growth at 10 µM", "setting": "EKVX", "result": 2, "unit": "%"}, {"measurement": "growth at 10 µM", "setting": "HOP-92", "result": -25, "unit": "%"}]}
